Laboratory results reported in ChEMBL document CHEMBL6071131, “New substituted benzoxazine derivatives as potent inducers of membrane permeability and cell death” (Bioorg Med Chem, 2024).
Calls of active or inactive are those of the source. The calls are words filed in the database; no cut-off is given here.

Legend:
MCF7 [1] = assay: Antiproliferative activity against human MCF7 cells incubated for 72 hrs by SRB assay; format: functional, cell-based; conditions: MCF7, 72 h
Method in brief: (§1)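 Sulforhodamine B colorimetric read-out after 72 h drug exposure. Cells kept in DMEM with 10 % FBS and 1 % penicillin/streptomycin at 37 °C under 5 % CO₂, mycoplasma-checked, passaged under 6 months. Compounds given from DMSO stocks diluted in medium, final DMSO ≤ 0.1 % v/v, with DMSO-only parallel cultures as controls. IC50 reported as mean ± SD of three independent determinations, each run in duplicate.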

HCT-116 [2] = assay: Antiproliferative activity against human HCT-116 cells incubated for 72 hrs by SRB assay; format: functional, cell-based; conditions: HCT-116, 72 h; method in brief: as §1
[3] = target: Epidermal growth factor receptor (Homo sapiens) (UniProt P00533); assay: Inhibition of human EGFR assessed as residual activity at 5 uM relative to control
Method in brief: (§2)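 Residual kinase activity determined with each compound at 5×10⁻⁶ and 5×10⁻⁵ M, in singlicate per kinase assay, expressed relative to uninhibited control.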

[4] = target: T1, LKB1-STRAD-MO25 complex (Homo sapiens) (UniProt Q15831+Q7RTN6+Q9Y376); assay: Inhibition of human LKB1/MO25/STRADalpha assessed as residual activity at 50 uM relative to control; format: protein-complex assay; method in brief: as §2
[5] = target: Receptor tyrosine-protein kinase erbB-2 (Homo sapiens) (UniProt P04626); assay: Inhibition of human HER2 assessed as residual activity at 5 uM relative to control; method in brief: as §2
[6] = target: Mitogen-activated protein kinase 14 (Homo sapiens) (UniProt Q16539); assay: Inhibition of human P38-alpha assessed as residual activity at 50 uM relative to control; method in brief: as §2
Homo sapiens [7] = organism: Homo sapiens; assay: Inhibition of human AKT assessed as residual activity at 50 uM relative to control; method in brief: as §2
[8] = target: 5'-AMP-activated protein kinase catalytic subunit alpha-1 (Homo sapiens) (UniProt Q13131); assay: Inhibition of human AMPK alpha-1 assessed as residual activity at 5 uM relative to control; method in brief: as §2
[9] = target: Receptor tyrosine-protein kinase erbB-2 (Homo sapiens) (UniProt P04626); assay: Inhibition of human HER2 assessed as residual activity at 50 uM relative to control; method in brief: as §2
[10] = target: Epidermal growth factor receptor (Homo sapiens) (UniProt P00533); assay: Inhibition of human EGFR assessed as residual activity at 50 uM relative to control; method in brief: as §2
[11] = target: Mitogen-activated protein kinase 1 (Homo sapiens) (UniProt P28482); assay: Inhibition of human ERK2 assessed as residual activity at 5 uM relative to control; method in brief: as §2
[12] = target: Mitogen-activated protein kinase 8 (Homo sapiens) (UniProt P45983); assay: Inhibition of human JNK1 assessed as residual activity at 50 uM relative to control; method in brief: as §2
[13] = target: Mitogen-activated protein kinase 1 (Homo sapiens) (UniProt P28482); assay: Inhibition of human ERK2 assessed as residual activity at 50 uM relative to control; method in brief: as §2
[14] = target: Mitogen-activated protein kinase 14 (Homo sapiens) (UniProt Q16539); assay: Inhibition of human P38-alpha assessed as residual activity at 5 uM relative to control; method in brief: as §2
Homo sapiens [15] = organism: Homo sapiens; assay: Inhibition of human AKT assessed as residual activity at 5 uM relative to control; method in brief: as §2
[16] = target: 5'-AMP-activated protein kinase catalytic subunit alpha-1 (Homo sapiens) (UniProt Q13131); assay: Inhibition of human AMPK alpha-1 assessed as residual activity at 50 uM relative to control; method in brief: as §2
[17] = target: T1, LKB1-STRAD-MO25 complex (Homo sapiens); assay: Inhibition of human LKB1/MO25/STRADalpha assessed as residual activity at 5 uM relative to control; format: protein-complex assay; method in brief: as §2
[18] = target: Mitogen-activated protein kinase 8 (Homo sapiens) (UniProt P45983); assay: Inhibition of human JNK1 assessed as residual activity at 5 uM relative to control; method in brief: as §2
HCT-116 [19] = assay: Induction of morphological changes in human HCT-116 cells assessed as formation of vesicular bodies incubated for 24 hrs by SEM analysis; format: functional, cell-based
HCT-116 [20] = assay: Induction of cell cycle arrest in human HCT-116 cells assessed as accumulation of cells at G2/M phase at 50 uM incubated for 12 hrs by PI staining based flow cytometry (reference value: 8.3 +/- 0.74 %); format: functional
HCT-116 [21] = assay: Induction of morphological changes in human HCT-116 cells assessed as formation of membrane blebbing incubated for 24 hrs by SEM analysis; format: functional, cell-based
HCT-116 [22] = assay: Induction of apoptosis in human HCT-116 cells assessed as necrotic cells at 50 uM incubated for 12 hrs by Annexin V-FITC/PI staining based flow cytometry (reference value: 3.5 +/- 0.66 %); format: functional
HCT-116 [23] = assay: Induction of apoptosis in human HCT-116 cells assessed as late apoptotic cells at 50 uM incubated for 12 hrs by Annexin V-FITC/PI staining based flow cytometry (reference value: 2.8 +/- 0.38 %); format: functional
MCF7 [24] = assay: Induction of apoptosis in human MCF7 cells assessed as necrotic cells at 50 uM incubated for 12 hrs by Annexin V-FITC/PI staining based flow cytometry (reference value: 0.56 +/- 0.04 %); format: functional
HCT-116 [25] = assay: Induction of morphological changes in human HCT-116 cells assessed as flattening of cellular structure incubated for 24 hrs by SEM analysis; format: functional, cell-based
HCT-116 [26] = assay: Induction of morphological changes in human HCT-116 cells assessed as multiple cellular remnants formation incubated for 24 hrs by SEM analysis; format: functional, cell-based
HCT-116 [27] = assay: Induction of cell cycle arrest in human HCT-116 cells assessed as accumulation of cells at S phase at 50 uM incubated for 12 hrs by PI staining based flow cytometry (reference value: 18.7 +/- 0.5 %); format: functional
MCF7 [28] = assay: Induction of apoptosis in human MCF7 cells assessed as early apoptotic cells at 50 uM incubated for 12 hrs by Annexin V-FITC/PI staining based flow cytometry (reference value: 0.33 +/- 0.12 %); format: functional
MCF7 [29] = assay: Cytotoxicity against human MCF7 cells at 50 uM incubated for 12 hrs by PI staining based flow cytometry relative to control; format: functional
MCF7 [30] = assay: Induction of morphological changes in human MCF7 cells assessed as formation of membrane blebbing incubated for 24 hrs by SEM analysis; format: functional, cell-based
HCT-116 [31] = assay: Induction of morphological changes in human HCT-116 cells assessed as pore formation in cell membrane incubated for 24 hrs by SEM analysis; format: functional, cell-based
MCF7 [32] = assay: Induction of morphological changes in human MCF7 cells assessed as formation of large pores in cell membrane incubated for 12 hrs by SEM analysis
MCF7 [33] = assay: Induction of morphological changes in human MCF7 cells assessed as formation of round vesicular bodies incubated for 24 hrs by SEM analysis; format: functional, cell-based
MCF7 [34] = assay: Induction of apoptosis in human MCF7 cells assessed as late apoptotic cells at 50 uM incubated for 12 hrs by Annexin V-FITC/PI staining based flow cytometry (reference value: 0.26 +/- 0.09 %); format: functional
MCF7 [35] = assay: Antiproliferative activity against human MCF7 cells incubated for 5 days by PrestoBlue assay; format: functional, cell-based; conditions: MCF7, 120 h
HCT-116 [36] = assay: Antiproliferative activity against human HCT-116 cells incubated for 5 days by PrestoBlue assay; format: functional, cell-based; conditions: HCT-116, 120 h

Sequence of Mitogen-activated protein kinase 1 (Homo sapiens) (P28482 whole entry): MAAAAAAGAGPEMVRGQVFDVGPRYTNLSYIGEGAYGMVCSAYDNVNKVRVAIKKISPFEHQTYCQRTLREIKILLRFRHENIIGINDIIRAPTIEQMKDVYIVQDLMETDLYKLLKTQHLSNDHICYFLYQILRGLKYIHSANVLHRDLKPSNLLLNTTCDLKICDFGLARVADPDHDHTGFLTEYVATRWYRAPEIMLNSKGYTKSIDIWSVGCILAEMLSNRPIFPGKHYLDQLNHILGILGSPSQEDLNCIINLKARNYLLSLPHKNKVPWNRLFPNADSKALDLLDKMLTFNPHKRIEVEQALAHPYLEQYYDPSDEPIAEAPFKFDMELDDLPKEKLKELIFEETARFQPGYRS
Sequence of Receptor tyrosine-protein kinase erbB-2 (Homo sapiens) (P04626 whole entry): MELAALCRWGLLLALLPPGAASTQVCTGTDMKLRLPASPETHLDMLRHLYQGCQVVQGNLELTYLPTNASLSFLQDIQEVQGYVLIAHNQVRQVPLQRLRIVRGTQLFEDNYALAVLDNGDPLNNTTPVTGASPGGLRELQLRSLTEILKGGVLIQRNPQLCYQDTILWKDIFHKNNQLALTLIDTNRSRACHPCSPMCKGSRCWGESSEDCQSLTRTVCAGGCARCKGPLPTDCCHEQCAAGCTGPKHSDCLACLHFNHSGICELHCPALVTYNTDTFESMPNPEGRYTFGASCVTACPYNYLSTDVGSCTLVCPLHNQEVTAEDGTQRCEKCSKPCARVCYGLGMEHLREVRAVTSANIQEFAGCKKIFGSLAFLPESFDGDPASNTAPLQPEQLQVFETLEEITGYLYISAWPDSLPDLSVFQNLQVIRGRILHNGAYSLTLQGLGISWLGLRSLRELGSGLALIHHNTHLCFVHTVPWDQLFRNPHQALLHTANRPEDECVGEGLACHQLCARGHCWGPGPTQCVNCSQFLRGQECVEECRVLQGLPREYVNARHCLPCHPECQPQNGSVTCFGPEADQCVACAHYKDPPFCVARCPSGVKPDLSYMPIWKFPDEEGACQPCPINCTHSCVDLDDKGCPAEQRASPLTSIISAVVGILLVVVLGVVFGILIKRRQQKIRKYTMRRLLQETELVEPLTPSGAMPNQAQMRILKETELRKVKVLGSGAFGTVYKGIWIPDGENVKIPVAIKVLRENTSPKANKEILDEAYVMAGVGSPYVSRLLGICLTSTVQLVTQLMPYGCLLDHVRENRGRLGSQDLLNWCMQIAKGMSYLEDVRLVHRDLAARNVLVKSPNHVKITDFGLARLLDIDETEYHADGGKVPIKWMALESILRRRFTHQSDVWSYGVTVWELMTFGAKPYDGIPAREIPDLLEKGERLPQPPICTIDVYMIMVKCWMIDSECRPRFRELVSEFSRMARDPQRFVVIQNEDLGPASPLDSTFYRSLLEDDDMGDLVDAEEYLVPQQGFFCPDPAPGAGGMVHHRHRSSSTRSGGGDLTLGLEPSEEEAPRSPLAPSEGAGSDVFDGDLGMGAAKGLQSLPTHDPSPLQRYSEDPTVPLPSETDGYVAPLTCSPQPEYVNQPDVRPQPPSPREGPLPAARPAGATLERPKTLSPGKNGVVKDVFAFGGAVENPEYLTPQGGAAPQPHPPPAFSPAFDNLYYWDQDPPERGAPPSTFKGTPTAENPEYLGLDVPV
Sequence of 5'-AMP-activated protein kinase catalytic subunit alpha-1 (Homo sapiens) (Q13131 whole entry, looked up): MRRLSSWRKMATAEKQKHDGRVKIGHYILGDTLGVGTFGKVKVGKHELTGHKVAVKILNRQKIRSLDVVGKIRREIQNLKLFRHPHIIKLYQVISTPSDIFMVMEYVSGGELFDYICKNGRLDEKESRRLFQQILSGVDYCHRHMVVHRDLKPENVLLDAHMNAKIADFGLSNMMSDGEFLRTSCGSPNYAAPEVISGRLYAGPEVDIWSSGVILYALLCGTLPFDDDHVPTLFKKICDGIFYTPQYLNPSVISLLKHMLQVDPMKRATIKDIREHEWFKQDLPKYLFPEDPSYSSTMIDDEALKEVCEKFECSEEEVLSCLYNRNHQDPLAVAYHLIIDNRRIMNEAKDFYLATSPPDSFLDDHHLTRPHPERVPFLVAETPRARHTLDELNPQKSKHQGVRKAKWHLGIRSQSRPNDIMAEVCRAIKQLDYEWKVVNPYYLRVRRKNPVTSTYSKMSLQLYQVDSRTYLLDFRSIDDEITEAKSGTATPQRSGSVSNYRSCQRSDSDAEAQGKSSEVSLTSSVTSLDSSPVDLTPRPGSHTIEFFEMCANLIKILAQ
Sequence of Mitogen-activated protein kinase 14 (Homo sapiens) (Q16539 whole entry): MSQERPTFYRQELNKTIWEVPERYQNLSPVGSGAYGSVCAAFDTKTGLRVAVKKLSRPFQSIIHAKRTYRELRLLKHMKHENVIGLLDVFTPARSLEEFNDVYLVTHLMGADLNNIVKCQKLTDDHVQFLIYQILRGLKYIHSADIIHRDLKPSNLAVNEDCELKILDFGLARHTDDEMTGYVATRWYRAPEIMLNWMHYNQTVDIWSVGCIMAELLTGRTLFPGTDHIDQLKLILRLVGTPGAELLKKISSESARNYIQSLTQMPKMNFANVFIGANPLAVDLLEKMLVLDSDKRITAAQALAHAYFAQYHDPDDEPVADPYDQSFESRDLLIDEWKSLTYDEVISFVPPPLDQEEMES
Sequence of Mitogen-activated protein kinase 8 (Homo sapiens) (P45983 whole entry): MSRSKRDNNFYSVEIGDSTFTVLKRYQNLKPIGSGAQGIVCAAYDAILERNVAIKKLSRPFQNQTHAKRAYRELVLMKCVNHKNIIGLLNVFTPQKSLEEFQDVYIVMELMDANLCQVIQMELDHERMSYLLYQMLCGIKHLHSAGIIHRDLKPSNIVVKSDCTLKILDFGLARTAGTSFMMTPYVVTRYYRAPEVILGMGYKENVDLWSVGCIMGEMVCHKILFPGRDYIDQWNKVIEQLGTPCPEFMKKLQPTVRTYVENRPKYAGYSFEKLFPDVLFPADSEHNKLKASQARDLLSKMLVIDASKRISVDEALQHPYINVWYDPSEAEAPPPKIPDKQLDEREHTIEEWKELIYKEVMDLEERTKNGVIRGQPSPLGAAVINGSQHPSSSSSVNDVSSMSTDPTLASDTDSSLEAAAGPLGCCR
Sequence of Epidermal growth factor receptor (Homo sapiens) (P00533 whole entry): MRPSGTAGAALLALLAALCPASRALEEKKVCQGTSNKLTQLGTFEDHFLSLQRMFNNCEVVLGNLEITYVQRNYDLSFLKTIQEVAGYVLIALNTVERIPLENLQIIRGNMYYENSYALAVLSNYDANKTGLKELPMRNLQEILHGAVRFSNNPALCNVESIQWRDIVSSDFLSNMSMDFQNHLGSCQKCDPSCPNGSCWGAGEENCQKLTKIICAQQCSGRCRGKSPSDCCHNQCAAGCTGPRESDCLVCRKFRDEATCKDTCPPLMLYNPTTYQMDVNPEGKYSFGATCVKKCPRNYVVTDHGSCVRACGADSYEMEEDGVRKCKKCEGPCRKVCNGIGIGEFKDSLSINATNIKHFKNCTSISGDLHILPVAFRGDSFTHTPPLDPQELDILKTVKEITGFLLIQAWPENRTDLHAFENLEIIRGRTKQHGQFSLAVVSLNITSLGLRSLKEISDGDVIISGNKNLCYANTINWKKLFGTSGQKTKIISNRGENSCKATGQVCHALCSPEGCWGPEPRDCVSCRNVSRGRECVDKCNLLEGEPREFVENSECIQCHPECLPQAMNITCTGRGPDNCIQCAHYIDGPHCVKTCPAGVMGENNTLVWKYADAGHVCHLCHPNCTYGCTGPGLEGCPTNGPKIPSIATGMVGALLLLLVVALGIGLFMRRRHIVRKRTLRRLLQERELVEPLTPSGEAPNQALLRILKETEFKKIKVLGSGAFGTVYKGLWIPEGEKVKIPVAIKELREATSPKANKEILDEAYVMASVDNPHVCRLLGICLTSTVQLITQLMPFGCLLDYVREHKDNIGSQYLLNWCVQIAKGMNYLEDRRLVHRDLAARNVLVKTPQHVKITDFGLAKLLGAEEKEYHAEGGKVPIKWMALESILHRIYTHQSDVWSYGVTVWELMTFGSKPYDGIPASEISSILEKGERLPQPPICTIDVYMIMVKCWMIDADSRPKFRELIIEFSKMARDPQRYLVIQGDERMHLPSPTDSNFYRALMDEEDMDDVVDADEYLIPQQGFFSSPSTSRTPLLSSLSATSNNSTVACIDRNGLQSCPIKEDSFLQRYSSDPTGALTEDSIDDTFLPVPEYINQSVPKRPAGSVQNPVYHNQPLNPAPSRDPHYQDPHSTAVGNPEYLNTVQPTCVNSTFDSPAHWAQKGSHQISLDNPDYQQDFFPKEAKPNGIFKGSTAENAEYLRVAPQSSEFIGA

Compound	IC50 (MCF7 [1])	IC50 (HCT-116 [2])	Activity [3]	Activity [4]	Activity [5]	Activity [6]	Activity (Homo sapiens [7])	Activity [8]	Activity [9]	Activity [10]	Activity [11]	Activity [12]	Activity [13]	Activity [14]	Activity (Homo sapiens [15])	Activity [16]	Activity [17]	Activity [18]	further results
Cc1ccc(S(=O)(=O)N2CC(CCn3cnc4c(Br)ncnc43)Oc3ccc(Br)cc32)cc1 (configuration not stated)	7.31 µM	16.4 µM																	
Cc1ccc(S(=O)(=O)N2CC(CCn3cnc4c(C(F)(F)F)ncnc43)Oc3ccc(C)cc32)cc1 (configuration not stated)	31.1 µM	4.63 µM																	
Cc1ccc(S(=O)(=O)N2CC(CCn3cnc4c(Cl)ncnc43)Oc3ccc(C)cc32)cc1 (configuration not stated)	12.9 µM	23.8 µM																	
Cc1ccc(S(=O)(=O)N2CC(CCn3cnc4c(Br)ncnc43)Oc3ccc(C)cc32)cc1 (configuration not stated)	4.01 µM	9.4 µM	97%	131%	99%	70%	106%	90%	55%	67%	81%	52%	74%	93%	89%	86%	95%	84%	
Cc1ccc(S(=O)(=O)N2CC(CCn3cnc4c(Br)ncnc43)Oc3cc(Cl)ccc32)cc1 (configuration not stated)	6.77 µM	12.8 µM	108%	129%	84%	112%	99%	90%	65%	64%	90%	47%	68%	91%	94%	73%	94%	89%	
Cc1ccc(S(=O)(=O)N2CC(CCn3cnc4c(Cl)ncnc43)Oc3ccc(Br)cc32)cc1 (configuration not stated)	14.5 µM	15.7 µM																	
Cc1ccc(S(=O)(=O)N2CC(CCn3cnc4c(Cl)nc(Cl)nc43)Oc3cc(Cl)ccc32)cc1 (configuration not stated)	3.26 µM	7.63 µM	74%	100%	76%	77%	139%	87%	67%	57%	93%	67%	94%	72%	103%	89%	84%	78%	Activity (HCT-116 [19]): Active; Activity (HCT-116 [20]): 6.67%; Activity (HCT-116 [21]): Active; Activity (HCT-116 [22]): 28.4%; Activity (HCT-116 [23]): 49.5%; Activity (MCF7 [24]): 0.83%; Activity (HCT-116 [25]): Active; Activity (HCT-116 [26]): Active; Activity (HCT-116 [27]): 49.2%; Activity (MCF7 [28]): 7.9%; Activity (MCF7 [29]): 100%; Activity (MCF7 [30]): Active; Activity (HCT-116 [31]): Active; Activity (MCF7 [32]): Active; Activity (MCF7 [33]): Active; Activity (MCF7 [34]): 87.3%
Cc1ccc(S(=O)(=O)N2CC(CCn3cnc4c(C(F)(F)F)ncnc43)Oc3ccc(Br)cc32)cc1 (configuration not stated)	20.6 µM	23.6 µM																	
Cc1ccc(S(=O)(=O)N2CC(CCn3cnc4c(Cl)nc(Cl)nc43)Oc3ccc(Br)cc32)cc1 (configuration not stated)	5.52 µM	7.85 µM	94%	95%	78%	59%	87%	86%	63%	59%	86%	44%	66%	97%	95%	70%	98%	88%	
Cc1ccc(S(=O)(=O)N2CC(CCn3cnc4c(Cl)nc(Cl)nc43)Oc3ccccc32)cc1 (configuration not stated)																			IC50 (MCF7 [35]): 13 µM; IC50 (HCT-116 [36]): 7.06 µM
Cc1ccc(S(=O)(=O)N2CC(CCn3cnc4c(Cl)nc(Cl)nc43)Oc3ccc(C)cc32)cc1 (configuration not stated)	2.27 µM	4.44 µM	96%	89%	90%	82%	104%	93%	50%	62%	88%	56%	73%	112%	88%	75%	88%	96%	Activity (HCT-116 [19]): Active; Activity (HCT-116 [20]): 5.3%; Activity (HCT-116 [21]): Active; Activity (HCT-116 [22]): 36.3%; Activity (HCT-116 [23]): 26.5%; Activity (MCF7 [24]): 2.1%; Activity (HCT-116 [25]): Active; Activity (HCT-116 [26]): Active; Activity (HCT-116 [27]): 51.25%; Activity (MCF7 [28]): 9.3%; Activity (MCF7 [29]): 100%; Activity (MCF7 [30]): Active; Activity (MCF7 [32]): Active; Activity (MCF7 [33]): Active; Activity (MCF7 [34]): 77.8%
Cc1ccc(S(=O)(=O)N2CC(CCn3cnc4c(Cl)ncnc43)Oc3cc(Cl)ccc32)cc1 (configuration not stated)	11.2 µM	14.8 µM																	
Cc1ccc(S(=O)(=O)N2CC(CCn3cnc4c(C(F)(F)F)ncnc43)Oc3cc(Cl)ccc32)cc1 (configuration not stated)	23 µM	13.6 µM																	
